Screens: PubChem, Sanford-Burnham Center for Chemical Genomics
CCR6 antagonist = blocks CCL20-driven beta-arrestin recruitment at human CCR6 | P51684 | CHO-K1 CCR6 PathHunter beta-arrestin, luminescence, CCL20-stimulated | inhibition, % at 20 µM | 0.49% of 340,000 active | AID 493098;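 active = compounds whose inhibition of the agonist-driven luminescence signal at 20 µM reaches about 50%, limit read from the data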;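 also: cells stimulated with CCL20 at 14 nM final; plate controls were DMSO with CCL20 for no effect and DMSO without agonist for full effect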
Target sequence (P51684 whole entry, looked up): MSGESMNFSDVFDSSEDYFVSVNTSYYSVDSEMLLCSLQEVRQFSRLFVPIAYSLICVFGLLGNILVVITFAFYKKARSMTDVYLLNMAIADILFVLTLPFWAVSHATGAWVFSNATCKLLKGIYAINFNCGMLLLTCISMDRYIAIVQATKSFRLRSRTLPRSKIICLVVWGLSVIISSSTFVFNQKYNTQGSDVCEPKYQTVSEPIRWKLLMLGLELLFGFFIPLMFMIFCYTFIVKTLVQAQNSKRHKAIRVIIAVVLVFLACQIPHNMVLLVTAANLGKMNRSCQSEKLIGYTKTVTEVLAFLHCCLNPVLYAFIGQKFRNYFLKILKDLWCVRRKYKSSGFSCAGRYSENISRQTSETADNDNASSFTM
CXCR6 inh = blocks human CXCR6 beta-arrestin recruitment | CHO-K1 PathHunter CXCR6 beta-arrestin, luminescence | inhibition, % at 20 µM | 0.36% of 360,000 active | AID 602244; in the data active = inhibition above about 34%, passing the limit was not always enough;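 also: antagonist mode with CXCL16 agonist at 10 nM final; 0% = 10 nM CXCL16 with DMSO and 100% = unstimulated wells without agonist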
APJ antagonist = APJ receptor antagonism; inhibition, % at 20 µM; 0.32% of 330,000 active; CHO-K1 APJ beta-arrestin complementation, luminescence; AID 2521;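 active = inhibition above about 40% at 20 µM, limit read from the data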;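 also: cells challenged with 10 nM apelin-13 agonist together with compound; plate controls were apelin-13 plus DMSO wells for no effect and DMSO wells lacking apelin-13 for full effect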
APJ ag = APJ receptor agonism. activation, % at 20 µM. P35414. 0.11% of 330,000 active. CHO-K1 APJ PathHunter beta-arrestin, luminescence; 0% DMSO wells, 100% apelin;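 active = activation more than six SD over the plate average, tested at 20 µM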;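 also: 0% = DMSO alone and 100% = apelin-13 at 10 nM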
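Assay system: CHO-K1 cells stably expressing ProLink-tagged human APJ and arrestin–beta-gal acceptor. Compound dosing: 20 µM single point, 1% DMSO. Times: 16-18 h seeding, 90 min dark compound exposure, 60 min detection. Detection: beta-gal luminescence. Evaluation: APJ–arrestin association signal. Controls: negative DMSO alone, positive Apelin-13 at 10 nM.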
EBI2 antag = EBI2 (human) antagonism; inhibition, % at 5 µM; AID 651636; EBI2 beta-arrestin recruitment, luminescence, 7a,25-OHC stimulated; 0.81% of 360,000 active; in the data active = inhibition above about 38%;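 also: enzyme fragment complementation signal reports receptor beta-arrestin coupling in cells; 0% = agonist plus DMSO wells and 100% = wells without agonist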
CXCR6 antag conf = CXCR6 antagonism confirmation, single concentration; inhibition, % at 20 µM; 65% of 700 active; CHO-K1 CXCR6 PathHunter beta-arrestin, luminescence; shares compounds with CXCR6 inh;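 active = mean inhibition over four retests above 40%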;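 also: receptor stimulated with 10 nM CXCL16 agonist; beta-galactosidase fragment complementation upon beta-arrestin recruitment to receptor; plate controls were CXCL16 plus DMSO for no effect and DMSO without CXCL16 for full effect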
The depositor's hits bear a star; · = no result given. Compounds with a hit are over-represented: about 1.5% of the library has one in this group of screens.

SMILES	CCR6 antagonist	CXCR6 inh	APJ antagonist	APJ ag	EBI2 antag	CXCR6 antag conf
O=C(Nc1cccc(S(=O)(=O)N2CCCCC2)c1)C1CCN(C(=O)c2ccc(Cl)cc2)CC1	10	-4	27	2	42	·
O=[N+]([O-])c1ccc(Sc2cccc3cccnc23)c([N+](=O)[O-])c1	56*	53*	37	-4	33	70*
COc1ccc(NC(=O)CCN2CCN(S(=O)(=O)c3ccc(OC)cc3)CC2)cc1	-10	-3	-28	-2	17	·
COc1ccc(N(CC(=O)NC2CCCC2)S(=O)(=O)c2c(C)[nH]c(=O)[nH]c2=O)cc1	7	35*	-61	-3	-1	8
CC[C@@H](C)[C@H](NC(=O)OC(C)(C)C)c1nnc(S(=O)(=O)Cc2cc(C)ccc2C)o1	48	37	14	0	12	·
N/C(=N\OC(=O)c1cccc(Cl)c1)c1ccccn1	-10	-43	-78	6	-18	·
CC1Cc2ccccc2N1C(=S)NC(=O)c1cccc(Br)c1 (configuration not stated)	·	48*	24	0	-3	65*
Cc1ccc(/C=C/C(=O)N2CC(C)CC(C)C2)o1 (configuration not stated)	27	76*	29	-1	4	6
COc1ccc(-c2csc(C(O)c3ccc(F)c(F)c3)n2)cc1 (configuration not stated)	·	-11	·	·	12	·
CC(=O)Oc1c(/C=C(\C#N)C(N)=O)[nH]c2ccccc12	36	42*	·	·	-12	16
COc1ccc(C(=O)CCC(=O)N2CCN(c3cccc(Cl)c3)CC2)cc1	3	-12	20	-3	5	·
COCCNC(=S)N(CCc1c(C)[nH]c2ccc(F)cc12)Cc1ccco1	15	4	2	-4	17	·
Fc1ccc(COc2ccc(Br)cc2CNCc2ccncc2)cc1	2	0	1	0	14	·
Cc1ccc(C(=O)c2cc([N+](=O)[O-])ccc2N2CCN(C)CC2)cc1	31	59*	-6	-1	7	10
Cc1ccc(CS(=O)(=O)c2ncc(Cl)c(C(=O)Nc3nnc(C(C)C)s3)n2)cc1	2	-9	-15	0	38	·
Cc1cc(C(=O)c2ccccc2)cc(C)c1O	9	10	·	·	0	·
O=C(N/N=C/c1cccc2nccnc12)c1ccncc1	0	-8	15	3	6	·
Cc1ccc(CNC(=O)C2CCN(S(=O)(=O)N3CCCCC3)CC2)cc1	6	0	18	0	32	·
O=C(Nc1ccc(Nc2ccccc2)cc1)C(Cl)(Cl)Cl	7	-14	-31	1	-4	·
CC(C)c1ccc(NC2CCCN(C(=O)c3ccoc3)C2)cc1 (configuration not stated)	8	-5	-17	-5	1	·
Cc1cc2c(cc1C)-n1nnnc1C(N(C)CCc1ccccc1)C(=O)N2 (configuration not stated)	·	·	·	·	-5	·
CCCCc1c(Cc2ccccc2)ncn1CCc1ccccc1OC	·	38*	·	·	0	3
CN1c2ccc([N+](=O)[O-])cc2N(C)C1(C)c1ccccc1 (configuration not stated)	54*	43*	28	-9	17	38
CC(=O)c1cccc(NC(=S)N2c3ccccc3CC2C)c1 (configuration not stated)	-7	4	14	-3	-2	·
CCc1nc2c(OCCC3CCCCC3)cccn2c1N(C)C(=O)c1cccs1	·	47*	·	·	29	39
SMILES	CCR6 antagonist	CXCR6 inh	APJ antagonist	APJ ag	EBI2 antag	CXCR6 antag conf
C=CCSC1=N/C(=C\c2cc(OCC)c(OC(C)=O)c([N+](=O)[O-])c2)C(=O)S1	53*	46*	25	-7	-7	54*
CCC(C)c1ccc(O)c(NC(=S)NC(=O)c2cccs2)c1 (configuration not stated)	·	59*	·	·	23	64*
NN=C1c2ccccc2C(=O)C1C(=O)C(c1ccccc1)c1ccccc1 (configuration not stated)	63*	40*	·	·	0	34
Cc1ccc(C(=O)NC(=S)Nc2ccc(NC(=O)c3cccs3)cc2)cc1[N+](=O)[O-]	50*	28*	20	-5	2	24
c1ccc(-c2nc(NCc3ccco3)c3ccccc3n2)nc1	53*	43*	35	-10	16	32
O=C(N/N=C(\c1ccccc1)c1cccnc1)c1ccc(O)cc1	12	1	1	-3	-6	·
Cc1ccc(S(=O)(=O)NC(=O)N(C)C2CCCCC2)cc1	1	-3	5	-2	1	·
CCOc1ncccc1C(=O)OCc1csc(CC(=O)Nc2ccccc2C)n1	11	1	-2	1	-8	·
CC(=O)Nc1ccc(Sc2ccc([N+](=O)[O-])o2)cc1	57*	52*	·	·	27	60*
CC1C(=O)N(Cc2cn(Cc3ccco3)nn2)CCS(=O)(=O)N1Cc1ccc(-c2ccc(Cl)c(Cl)c2)cc1 (configuration not stated)	·	67*	·	·	11	-16
O=C(COc1ccc(Cl)cc1)N/N=C/c1cccc2cccnc12	·	44*	8	1	25	56*
CCCCCCNC(=O)CC(NS(=O)(=O)c1ccc(OC)cc1)C(C)C (configuration not stated)	-7	0	-3	1	5	·
Cc1ccc(NC(=O)c2nc(S(=O)(=O)Cc3ccccc3C)ncc2Cl)cc1C	61*	50*	21	-3	56*	60*
CC(CN1CCCC1)OC(=O)c1ccc(Cl)cc1 (configuration not stated)	13	84*	-5	-3	2	0
COc1cc(/C=C2\SC(c3ccc(C)cc3)=NC2=O)cc(OC)c1OC	-6	0	-9	5	30	·
O=C(Cc1ccccc1)N1CCC(c2nc3ccccc3[nH]2)CC1	0	40*	-11	-2	7	6
O=C1Nc2ccccc2/C1=N\N=C\c1ccc(O)c(O)c1	35	32	34	-1	0	·
CC(C)CN1C(=O)C(=Nc2cccnc2)c2ccccc21	37	43*	33	-10	9	37
N#CC(C#N)=C1C=CC=CN1/C(=C\c1ccccc1Cl)C(=O)c1ccccc1	116*	93*	·	·	22	82*
Cc1c(Cl)cccc1NC(=S)NC(=O)c1cncc(Br)c1	33	42*	16	-3	6	35
COc1ccccc1CNC(=O)N[C@@H](Cc1ccccc1)C(=O)O	0	2	-10	-5	-15	·
